The target of data set [1] is Proto-oncogene tyrosine-protein kinase Src (Mus musculus) (UniProt P05480). The data set can be described thus: Inhibition of LPS-induced SRC phosphorylation in mouse RAW264.7 cells preincubated for 1 hr followed by LPS stimulation for 30 mins by Western blot method. The class given is cell-based. The method in brief: (§1)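 RAW 264.7 cells, 3×10^6 per dish overnight, pretreated 1 h with 1, 5 or 10 µM, then LPS 100 ng/mL for 15 or 30 min; nuclear/cytoplasmic lysates (20–30 µg) run on 10% SDS-PAGE, immunoblotted for phospho/total proteins, GAPDH loading control, ECL, densitometry; three independent experiments.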
Sequence of Proto-oncogene tyrosine-protein kinase Src (Mus musculus) (P05480 2-535 limits assumed): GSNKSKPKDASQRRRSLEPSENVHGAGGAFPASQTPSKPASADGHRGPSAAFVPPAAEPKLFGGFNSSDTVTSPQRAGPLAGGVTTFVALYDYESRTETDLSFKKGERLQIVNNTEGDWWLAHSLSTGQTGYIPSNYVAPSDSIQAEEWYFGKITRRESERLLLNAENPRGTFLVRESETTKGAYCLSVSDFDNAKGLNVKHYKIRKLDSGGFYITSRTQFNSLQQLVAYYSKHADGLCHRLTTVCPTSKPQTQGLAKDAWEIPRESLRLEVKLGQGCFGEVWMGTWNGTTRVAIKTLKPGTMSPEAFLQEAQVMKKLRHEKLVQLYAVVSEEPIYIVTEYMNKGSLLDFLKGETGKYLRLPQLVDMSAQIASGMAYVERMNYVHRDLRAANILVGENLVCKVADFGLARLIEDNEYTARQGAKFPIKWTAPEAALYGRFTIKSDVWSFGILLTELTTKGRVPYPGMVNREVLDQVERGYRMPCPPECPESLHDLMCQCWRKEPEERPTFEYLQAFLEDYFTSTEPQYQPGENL

The test system of data set [2] is RAW264.7. The data set can be described thus: Inhibition of LPS-induced PI3K phosphorylation in mouse RAW264.7 cells at 1 to 10 uM preincubated for 1 hr followed by LPS stimulation for 15 to 30 mins by Western blot method. The class given is cell-based. In a few lines: as §1
Data set [3] addresses MAP kinase p38 (Mus musculus) (UniProt P47811+O08911+Q9WUI1+Q9Z1B7). Kind of data set: Inhibition of LPS-induced p38 MAPK phosphorylation in mouse RAW264.7 cells at 1 to 10 uM preincubated for 1 hr followed by LPS stimulation for 15 to 30 mins by Western blot method. The class given is cell-based. The method in brief:
as §1

For data set [4], the system named is HeLa. Kind of data set: Cell cycle arrest in human HeLa cells assessed as accumulation at G0/G1 phase at 20 uM after 24 hrs by propidium iodide staining based flow cytometry (reference value: 49.4%). The class given is functional. In a few lines:
(§2)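 HeLa cells, 3×10^5/well, attached overnight, switched to serum-free medium for synchronisation, then DMSO or 5, 10, 20 µM for 24 h; cells fixed, PI-stained, G0/G1, S and G2/M fractions by flow cytometry; n = 3, mean ± SD.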

Data set [5] concerns HeLa. Kind of data set: Cell cycle arrest in human HeLa cells assessed as accumulation at G0/G1 phase at 5 uM after 24 hrs by propidium iodide staining based flow cytometry (reference value: 49.4%). It is filed as functional. In a few lines: as §2
In data set [6] the test system is RAW264.7. The data set can be described thus: Inhibition of LPS-induced ERK phosphorylation in mouse RAW264.7 cells at 1 to 10 uM preincubated for 1 hr followed by LPS stimulation for 15 to 30 mins by Western blot method. The class given is cell-based. The method in brief:
as §1

The target in data set [7] is Inhibitor of nuclear factor kappa-B kinase subunit alpha/beta (Mus musculus) (UniProt Q60680+O88351). Kind of data set: Inhibition of IKK-alphabeta in mouse RAW264.7 cells assessed as reduction in LPS-induced IKK-alphabeta phosphorylation at 1 to 10 uM preincubated for 1 hr followed by LPS stimulation for 15 to 30 mins by Western blot method. The class given is cell-based. In a few lines: as §1

For the next data set, the system named is HEK293. The data set can be described thus: Cytotoxicity against HEK293 cells expressing human TLR7 assessed as reduction in cell viability up to 20 uM after 24 hrs by WST-1 assay. It is filed as cell-based. The conditions noted are these: hek293, 24 h. The method in brief:
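HEK hTLR7 cells seeded 5×10^4/well, 24 h, then exposed to a concentration series for 24 h; WST-1 reagent added at 37 °C until colour developed (30 min–2 h), absorbance 450 nm.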

Data set [8] relates to HeLa. Kind of data set: Cell cycle arrest in human HeLa cells assessed as accumulation at S phase at 20 uM after 24 hrs by propidium iodide staining based flow cytometry (reference value: 34.9%). The class given is functional. The method in brief: as §2
The next data set concerns HMEC. Kind of data set: Cytotoxicity against HMEC up to 40 uM after 24 to 48 hrs by WST1 assay. The class given is cell-based. The conditions noted are these: human.
The test system of data set [9] is HeLa. The data set can be described thus: Cell cycle arrest in human HeLa cells assessed as accumulation at S phase at 10 uM after 24 hrs by propidium iodide staining based flow cytometry (reference value: 34.9%). It is filed as functional. The method in brief: as §2
In data set [10] the test system is RAW264.7. The data set can be described thus: Antiinflammatory activity in mouse RAW264.7 cells assessed as decrease in LPS-induced TNFalpha production preincubated for 30 mins followed by LPS stimulation measured after 18 hrs by ELISA. It is filed as functional, cell-based. The method in brief:
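RAW 264.7 cells, 1.5×10^6/well, 24 h, medium refreshed; pretreated with increasing compound 30 min, then LPS 100 ng/mL for 18 h; supernatant TNF-α quantified by sandwich ELISA against recombinant mouse standards.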

In data set [11] the test system is HeLa. The data set can be described thus: Growth inhibition of human HeLa cells after 48 hrs by WST1 assay. The class given is functional.
Data set [12] concerns the target Proto-oncogene tyrosine-protein kinase Src (Homo sapiens) (UniProt P12931). The data set can be described thus: Inhibition of SRC (unknown origin) at 5 uM using KVEKIGEGTYGVVYK-amide as substrate by ADP-Glo kinase assay relative to control.

Molecules are shown by their SMILES. The source made the active and inactive calls. The calls are words filed in the database; no cut-off is given here.

Sequence of Proto-oncogene tyrosine-protein kinase Src (Homo sapiens) (P12931 2-536 limits assumed): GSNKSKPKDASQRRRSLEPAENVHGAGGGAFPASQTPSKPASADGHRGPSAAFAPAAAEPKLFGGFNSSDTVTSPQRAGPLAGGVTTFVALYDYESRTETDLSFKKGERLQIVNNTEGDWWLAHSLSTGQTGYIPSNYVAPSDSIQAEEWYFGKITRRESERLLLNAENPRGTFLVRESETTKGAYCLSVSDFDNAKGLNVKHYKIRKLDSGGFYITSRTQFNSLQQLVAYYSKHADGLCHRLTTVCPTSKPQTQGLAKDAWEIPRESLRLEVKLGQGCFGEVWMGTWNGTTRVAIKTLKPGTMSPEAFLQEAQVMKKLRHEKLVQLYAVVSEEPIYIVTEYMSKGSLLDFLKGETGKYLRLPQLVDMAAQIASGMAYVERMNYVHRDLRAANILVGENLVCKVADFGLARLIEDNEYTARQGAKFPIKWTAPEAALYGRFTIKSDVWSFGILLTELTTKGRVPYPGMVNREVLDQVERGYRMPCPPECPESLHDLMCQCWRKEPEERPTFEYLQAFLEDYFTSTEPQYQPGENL

As to `O=C(NNC(=O)c1csc(-c2ccc(Cl)cc2Cl)n1)c1ccccn1`, the inhibition entry was “Dose-dependent effect” in data set [1] and under 50% in data set [12]. Further, the inhibition result (in the data set on RAW264.7 [2]; in data set [7]) was “Active” each time. Moreover, the inhibition result (in [3]; in the data set on RAW264.7 [6]) was “inactive” in each case. Besides, the Activity with HeLa [4] is recorded as 67%; with HeLa [5], 37.8%; with HEK293 it was “Non-Toxic”; in the data set with HeLa [8], 29.1%; in the data set on HMEC, “Non-Toxic”; with HeLa [9], 41.7%. In addition, the Activity result in the data set on RAW264.7 [10] was “Dose-dependent effect”. This compound registered a GI50 in the data set with HeLa [11] of 1350 nM.
